Calls of active or inactive are those of the source. The rule behind the calls is not given here.
Experiments:
[1] = Activity at RXR-LXR heterodimer in human THP1 cells assessed as induction of ABCA1 mRNA; format: cell-based; conditions: THP-1
[2] = target: T1, Retinoic acid receptor RXR-alpha (Homo sapiens, UniProt P19793); assay: (§1) Activity at RXRalpha by GAL4DNA cotransfection assay
T1 sequence (P19793 whole entry): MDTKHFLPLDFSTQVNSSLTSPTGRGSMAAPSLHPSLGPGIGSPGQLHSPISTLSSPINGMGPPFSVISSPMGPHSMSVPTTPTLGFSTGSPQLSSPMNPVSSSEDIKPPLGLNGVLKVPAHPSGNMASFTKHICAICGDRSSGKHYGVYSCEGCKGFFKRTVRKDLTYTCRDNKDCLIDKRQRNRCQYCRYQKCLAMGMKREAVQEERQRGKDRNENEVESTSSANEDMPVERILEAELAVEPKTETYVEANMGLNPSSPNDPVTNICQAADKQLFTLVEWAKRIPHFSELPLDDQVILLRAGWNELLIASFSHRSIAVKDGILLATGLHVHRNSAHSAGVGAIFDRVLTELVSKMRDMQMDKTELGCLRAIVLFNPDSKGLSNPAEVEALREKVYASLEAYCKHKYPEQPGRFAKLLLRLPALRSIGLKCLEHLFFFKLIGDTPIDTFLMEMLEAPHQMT
Outline: (§2)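 RXRα co-transfection assay using the yeast GAL4 DNA-binding domain fused to the RXRα ligand-binding domain, with a yeast promoter driving luciferase. EC50 is reported, and efficacy is given as % maximal activation versus the reference RXR agonist.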

[3] = target: T2, Retinoic acid receptor RXR-alpha (Homo sapiens) (UniProt P19793); assay: Activity at RXRalpha by GAL4DNA cotransfection assay relative to 5-((3-(1-ethyl-4,4,6-trimethyl-2-oxo-1,2,3,4-tetrahydroquinolin-7-yl)-4-(trifluoromethoxy)phenyl)methylene)thiazolidine-2,4-dione; outline: as §2
T2 sequence (whole entry): T1 sequence (P19793 whole entry)

[4] = target: T2, Retinoic acid receptor RXR-alpha (Homo sapiens); assay: as §1; outline: as §2
[5] = Activity at RXR-PPARgamma heterodimer in primary human preadipocytes assessed as induction of adipocytes fatty acid binding protein by bDNA assay; format: cell-based
Homo sapiens [6] = organism: Homo sapiens; assay: Activity at RXR-PPARgamma in primary human preadipocytes assessed as induction of adipocytes fatty acid binding protein by bDNA assay relative to rosiglitazone; format: cell-based
Rattus norvegicus [7] = assay: Effect on serum cholesterol level in high cholesterol diet fed Sprague-Dawley rat at 1 mg/kg, po after 8 days relative to control; format: functional
Outline: (§3)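 Male Sprague–Dawley rats were fed a high-cholesterol atherogenic diet ad libitum. After 6 days on the diet, oral dosing began at 0.3, 1, 3 or 10 mg/kg in 15% hydroxypropyl β-cyclodextrin, pH 10, for 8 days total. Serum total cholesterol, HDL-C, LDL-C and triglycerides and plasma Cmax were measured. Groups are compared with vehicle as mean ± SEM by one-way ANOVA with Dunnett's test.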

Rattus norvegicus [8] = assay: Effect on serum HDL-C level in high cholesterol diet fed Sprague-Dawley rat at 1 mg/kg, po after 8 days relative to control; format: functional; outline: as §3
Rattus norvegicus [9] = assay: Effect on serum LDL-C level in high cholesterol diet fed Sprague-Dawley rat at 1 mg/kg, po after 8 days relative to control; format: functional; outline: as §3
Rattus norvegicus [10] = assay: Effect on serum triglyceride level in high cholesterol diet fed Sprague-Dawley rat at 1 mg/kg, po after 8 days relative to control; format: functional; outline: as §3
THP-1 = assay: Activation of RXR-LXR heterodimer in human THP1 cells assessed as induction of ABCA1 mRNA relative to 5-((3-(1-ethyl-4,4,6-trimethyl-2-oxo-1,2,3,4-tetrahydroquinolin-7-yl)-4-(trifluoromethoxy)phenyl)methylene)thiazolidine-2,4-dione; format: cell-based; parameters: concentration or dose not given beside the values
[11] = Oral bioavailability in Sprague-Dawley rat at 3 mg/kg; format: ADME, organism-based; conditions: in vivo
Outline: (§4)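 Sprague–Dawley rats dosed at 3 mg/kg in 10% hydroxypropyl β-cyclodextrin (pH 10). Oral bioavailability, Cmax, AUC and terminal half-life were taken from the plasma profile.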

[12] = Cmax in Sprague-Dawley rat at 3 mg/kg; format: ADME, organism-based; parameters: dose 3 mg/kg; conditions: in vivo; outline: as §4
[13] = AUC in Sprague-Dawley rat at 3 mg/kg; format: ADME, organism-based; parameters: dose 3 mg/kg; conditions: plasma; outline: as §4
[14] = Half life in Sprague-Dawley rat at 3 mg/kg; format: ADME, organism-based; parameters: dose 3 mg/kg; conditions: in vivo; outline: as §4
[15] = Cmax in high cholesterol diet fed Sprague-Dawley rat at 0.3 mg/kg, po; format: ADME, organism-based; parameters: dose 0.3 mg/kg, route oral; conditions: in vivo; outline: as §3
[16] = Cmax in high cholesterol diet fed Sprague-Dawley rat at 10 mg/kg, po; format: ADME, organism-based; parameters: dose 10 mg/kg, route oral; conditions: in vivo; outline: as §3
Rattus norvegicus [17] = assay: Effect on serum cholesterol level in high cholesterol diet fed Sprague-Dawley rat at 0.3 mg/kg, po after 8 days relative to control; format: functional; outline: as §3
Rattus norvegicus [18] = assay: Effect on serum cholesterol level in high cholesterol diet fed Sprague-Dawley rat at 3 mg/kg, po after 8 days relative to control; format: functional; outline: as §3
Rattus norvegicus [19] = assay: Effect on serum cholesterol level in high cholesterol diet fed Sprague-Dawley rat at 10 mg/kg, po after 8 days relative to control; format: functional; outline: as §3
Rattus norvegicus [20] = assay: Effect on serum HDL-C level in high cholesterol diet fed Sprague-Dawley rat at 0.3 mg/kg, po after 8 days relative to control; format: functional; outline: as §3
Rattus norvegicus [21] = assay: Effect on serum HDL-C level in high cholesterol diet fed Sprague-Dawley rat at 3 mg/kg, po after 8 days relative to control; format: functional; outline: as §3
Rattus norvegicus [22] = assay: Effect on serum HDL-C level in high cholesterol diet fed Sprague-Dawley rat at 10 mg/kg, po after 8 days relative to control; format: functional; outline: as §3
Rattus norvegicus [23] = assay: Effect on serum LDL-C level in high cholesterol diet fed Sprague-Dawley rat at 0.3 mg/kg, po after 8 days relative to control; format: functional; outline: as §3
Rattus norvegicus [24] = assay: Effect on serum LDL-C level in high cholesterol diet fed Sprague-Dawley rat at 3 mg/kg, po after 8 days relative to control; format: functional; outline: as §3
Rattus norvegicus [25] = assay: Effect on serum LDL-C level in high cholesterol diet fed Sprague-Dawley rat at 10 mg/kg, po after 8 days relative to control; format: functional; outline: as §3
Rattus norvegicus [26] = assay: Effect on serum triglyceride level in high cholesterol diet fed Sprague-Dawley rat at 0.3 mg/kg, po after 8 days relative to control; format: functional; outline: as §3
Rattus norvegicus [27] = assay: Effect on serum triglyceride level in high cholesterol diet fed Sprague-Dawley rat at 3 mg/kg, po after 8 days relative to control; format: functional; outline: as §3
Rattus norvegicus [28] = assay: Effect on serum triglyceride level in high cholesterol diet fed Sprague-Dawley rat at 10 mg/kg, po after 8 days relative to control; format: functional; outline: as §3
Mus musculus = organism: Mus musculus; assay: Decrease in blood glucose level in db/db mouse after 11 days; format: functional, organism-based
Outline: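 db/db mice, a diabetes model, were treated for 11 days and blood glucose was monitored.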

Homo sapiens [29] = organism: Homo sapiens; assay: Activity at RXR-PPARgamma in primary human preadipocytes assessed as induction of adipocytes fatty acid binding protein by bDNA assay relative to 5-((3-(1-ethyl-4,4,6-trimethyl-2-oxo-1,2,3,4-tetrahydroquinolin-7-yl)-4-(trifluoromethoxy)phenyl)methylene)thiazolidine-2,4-dione; format: cell-based

Structure (SMILES): CCN1C(=O)CN(C(C)C)c2cc(C)c(-c3cc(/C=C/C(=O)O)ccc3OC(F)(F)F)cc21
- EC50 [1]: > 3000 nM

Structure (SMILES): CCN1C(=O)CC(C)(C)c2cc(C)c(-c3ccc(/C=C/C(=O)O)cc3OC(F)(F)F)cc21
- EC50 [1]: > 3000 nM

Structure (SMILES): CCN1C(=O)CC(C)(C)c2cc(C)c(-c3ccc(/C=C/C(=O)O)o3)cc21
- EC50 [1]: > 3000 nM
- EC50 [2]: > 10000 nM

Structure (SMILES): CCn1c(=O)c2c(c3cc(-c4cc(/C=C/C(=O)O)ccc4OC(F)(F)F)ccc31)CCC2
- EC50 [1]: > 3000 nM
- EC50 [2]: 96.6 nM
- Activity [3]: 125%

Structure (SMILES): CCN1C(=O)CC(C)(C)c2cc(C)c(-c3cc(/C=C/C(=O)O)ccc3OC)cc21
- EC50 [1]: 975 nM

Structure (SMILES): CCN1C(=O)C(C)Oc2cc(C)c(-c3cc(/C=C/C(=O)O)ccc3OC(F)(F)F)cc21 (stereo not drawn)
- EC50 [1]: > 3000 nM

Structure (SMILES): Cc1cc2c(cc1-c1cc(/C=C/C(=O)O)ccc1OC(F)(F)F)NC(=O)CC2(C)C
- EC50 [1]: > 3000 nM
- Activity [4]: inactive

Structure (SMILES): CCN1C(=O)CC(C)(C)c2cc(C)c(-c3cc(/C=C4\SC(=O)NC4=O)ccc3OC(F)(F)F)cc21
- EC50 [1]: 180 nM
- EC50 [2]: 0.9 nM
- EC50 [5]: 139 nM
- Activity (Homo sapiens [6]): 25%
- Activity (Rattus norvegicus [7]): 371 mg/dL
- Activity (Rattus norvegicus [8]): 41 mg/dL
- Activity (Rattus norvegicus [9]): 126 mg/dL
- Activity (Rattus norvegicus [10]): 216 mg/dL

Structure (SMILES): CCN1C(=O)CC(C)(C)c2cc(C)c(-c3cc(/C=C/C(=O)O)ccc3OCC(F)(F)F)cc21
- EC50 [1]: 296 nM
- Activity (THP-1): 60%
- EC50 [2]: 67.3 nM
- Activity [3]: 76%
- EC50 [5]: > 3000 nM
- bioavailability [11]: 51%
- Cmax [12]: 844 ng/mL
- AUC [13]: 5520 ng·h/mL
- half-life [14]: 4.6 h
- Cmax [15]: 61 ng/mL
- Cmax [16]: 2120 ng/mL
- Activity (Rattus norvegicus [17]): 382 mg/dL
- Activity (Rattus norvegicus [7]): 440 mg/dL
- Activity (Rattus norvegicus [18]): 302 mg/dL
- Activity (Rattus norvegicus [19]): 349 mg/dL
- Activity (Rattus norvegicus [20]): 16 mg/dL
- Activity (Rattus norvegicus [8]): 38 mg/dL
- Activity (Rattus norvegicus [21]): 34 mg/dL
- Activity (Rattus norvegicus [22]): 41 mg/dL
- Activity (Rattus norvegicus [23]): 134 mg/dL
- Activity (Rattus norvegicus [9]): 151 mg/dL
- Activity (Rattus norvegicus [24]): 102 mg/dL
- Activity (Rattus norvegicus [25]): 126 mg/dL
- Activity (Rattus norvegicus [26]): 341 mg/dL
- Activity (Rattus norvegicus [10]): 182 mg/dL
- Activity (Rattus norvegicus [27]): 249 mg/dL
- Activity (Rattus norvegicus [28]): 175 mg/dL
- Activity (Mus musculus): inactive

Structure (SMILES): CCN1C(=O)OC(C)(C)c2cc(C)c(-c3cc(/C=C/C(=O)O)ccc3OC(F)(F)F)cc21
- EC50 [1]: > 3000 nM

Structure (SMILES): CCN1C(=O)C(C)(C)Oc2cc(C)c(-c3cc(/C(C)=C/C(=O)O)ccc3OC(F)(F)F)cc21
- EC50 [1]: 163 nM
- Activity (THP-1): 76%
- Activity [3]: 86%
- EC50 [5]: > 3000 nM
- Activity (Homo sapiens [29]): 240%

Structure (SMILES): CCN1C(=O)CC(C)(C)c2cc(C)c(-c3cc(/C=C/C(=O)O)ccc3OC(F)(F)F)cc21
- EC50 [1]: 3.6 nM
- Activity (THP-1): 81%
- EC50 [2]: 1.8 nM

Structure (SMILES): Cc1cc2c(cc1-c1cc(/C=C/C(=O)O)ccc1OC(F)(F)F)N(C)C(=O)CC2(C)C
- EC50 [1]: 200 nM
- Activity (THP-1): 56%
- EC50 [2]: 24.3 nM

Structure (SMILES): CCN1C(=O)C(C)(C)Oc2cc(C)c(-c3cc(/C=C/C(=O)O)ccc3OC(F)(F)F)cc21
- EC50 [1]: 39.7 nM
- Activity (THP-1): 79%
- EC50 [2]: 173 nM
- Activity [3]: 78%

Structure (SMILES): CCCN1C(=O)CC(C)(C)c2cc(C)c(-c3cc(/C=C/C(=O)O)ccc3OC(F)(F)F)cc21
- EC50 [1]: > 3000 nM
- EC50 [2]: 2.1 nM
- Activity [3]: 83%
- EC50 [5]: 131 nM

Structure (SMILES): Cc1cc2c(cc1-c1cc(/C=C/C(=O)O)ccc1OC(F)(F)F)N(CC(F)(F)F)C(=O)CC2(C)C
- EC50 [1]: > 3000 nM
- EC50 [2]: 1.8 nM
- Activity [3]: 94%
- EC50 [5]: 126 nM

Structure (SMILES): Cc1cc2c(cc1-c1cc(/C=C/C(=O)O)ccc1OC(F)(F)F)N(C(C)C)C(=O)CC2(C)C
- EC50 [1]: 10 nM
- Activity (THP-1): 70%

Structure (SMILES): CCn1c(=O)c2c(c3ccc(-c4cc(/C=C/C(=O)O)ccc4OC(F)(F)F)cc31)CCC2
- EC50 [1]: > 3000 nM
- EC50 [2]: 1600 nM

Structure (SMILES): Cc1cc2c(cc1-c1cc(/C=C/C(=O)O)ccc1OCC(F)(F)F)N(C(C)C)C(=O)CC2(C)C
- EC50 [1]: 44 nM
- Activity (THP-1): 32%
- EC50 [2]: 18.3 nM
- Activity [3]: 64%
- EC50 [5]: > 3000 nM
- Activity (Homo sapiens [29]): 149%

Structure (SMILES): CCN1C(=O)CC(C)(C)c2cc(C)c(-c3ccc(/C=C/C(=O)O)s3)cc21
- EC50 [1]: > 3000 nM
- EC50 [2]: 1200 nM

Source: ChEMBL document CHEMBL1139971, “RXR-LXR heterodimer modulators for the potential treatment of dyslipidemia” (Bioorg Med Chem Lett, 2007)
